ChEMBL document CHEMBL1154674, “Synthesis and evaluation of three 18F-labeled aminophenylbenzothiazoles as amyloid imaging agents” (J Med Chem, 2009)
One block for each compound: values may come before it.

Legend:
Type in all cases: ADME, organism-based, Macaca mulatta
[1] = Drug level in normal rhesus monkey pons assessed as standard uptake value at 81.2 MBq, iv after 1.5 mins by microPET; conditions: in vivo, 0.025 h
[2] = Drug level in normal rhesus monkey parietal cortex assessed as standard uptake value at 81.2 MBq, iv after 42.5 mins by microPET; conditions: in vivo
[3] = Drug level in normal rhesus monkey parietal cortex assessed as standard uptake value at 81.2 MBq, iv after 22.5 mins by microPET; conditions: in vivo, 0.375 h
[4] = Drug level in normal rhesus monkey cerebellum assessed as standard uptake value at 81.2 MBq, iv after 57.5 mins by microPET; conditions: in vivo
How it was run: (§1)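 One normal rhesus monkey, each tracer given iv via the vena saphena (81.2, 96.3 or 109.4 MBq), with 1 day between tracer injections. Dynamic brain μPET over 180 min used frames of 5 × 60 s, 5 × 120 s, 9 × 300 s and 12 × 600 s. Images were reconstructed by filtered back projection with a RAMP filter. Regional time-activity curves were expressed as SUV.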

[5] = Drug level in normal rhesus monkey pons assessed as standard uptake value at 81.2 MBq, iv after 12 mins by microPET; conditions: in vivo, 0.2 h
[6] = Drug level in normal rhesus monkey frontal cortex assessed as standard uptake value at 81.2 MBq, iv after 32.5 mins by microPET; conditions: in vivo
[7] = Drug level in normal rhesus monkey cerebellum assessed as standard uptake value at 81.2 MBq, iv after 85 mins by microPET; conditions: in vivo; how it was run: as §1
[8] = Drug level in normal rhesus monkey frontal cortex assessed as standard uptake value at 81.2 MBq, iv after 6 mins by microPET; conditions: in vivo, 0.1 h
[9] = Drug level in normal rhesus monkey white matter assessed as standard uptake value at 81.2 MBq, iv after 47.5 mins by microPET; conditions: in vivo
[10] = Drug level in normal rhesus monkey thalamus assessed as standard uptake value at 81.2 MBq, iv after 0.5 mins by microPET; conditions: in vivo
[11] = Drug level in normal rhesus monkey thalamus assessed as standard uptake value at 96.3 MBq, iv after 47.5 mins by microPET; conditions: in vivo
[12] = Drug level in normal rhesus monkey pons assessed as standard uptake value at 96.3 MBq, iv after 1.5 mins by microPET; conditions: in vivo, 0.025 h
[13] = Drug level in normal rhesus monkey parietal cortex assessed as standard uptake value at 96.3 MBq, iv after 10 mins by microPET; conditions: in vivo
[14] = Drug level in normal rhesus monkey frontal cortex assessed as standard uptake value at 96.3 MBq, iv after 2.5 mins by microPET; conditions: in vivo
[15] = Drug level in normal rhesus monkey pons assessed as standard uptake value at 96.3 MBq, iv after 125 mins by microPET; conditions: in vivo
[16] = Drug level in normal rhesus monkey white matter assessed as standard uptake value at 96.3 MBq, iv after 52.5 mins by microPET; conditions: in vivo, 0.875 h
[17] = Drug level in normal rhesus monkey thalamus assessed as standard uptake value at 96.3 MBq, iv after 75 mins by microPET; conditions: in vivo, 1.25 h
[18] = Drug level in normal rhesus monkey pons assessed as standard uptake value at 96.3 MBq, iv after 27.5 mins by microPET; conditions: in vivo
[19] = Drug level in normal rhesus monkey thalamus assessed as standard uptake value at 109.4 MBq, iv after 93 mins by microPET; conditions: in vivo, 1.55 h
[20] = Drug level in normal rhesus monkey white matter assessed as standard uptake value at 109.4 MBq, iv after 47.5 mins by microPET; conditions: in vivo
[21] = Drug level in normal rhesus monkey cerebellum assessed as standard uptake value at 109.4 MBq, iv after 27.5 mins by microPET; conditions: in vivo
How it was run: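 Single normal rhesus monkey; each tracer given iv via the vena saphena, with 1 day between tracer injections. Dynamic μPET ran 180 min (5×60 s, 5×120 s, 9×300 s, 12×600 s). Images were reconstructed by filtered back projection with a RAMP filter. Regional time-activity curves were expressed as SUV.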

[22] = Drug level in normal rhesus monkey white matter assessed as standard uptake value at 109.4 MBq, iv after 0.375 mins by microPET; conditions: in vivo, 22 s
[23] = Drug level in normal rhesus monkey thalamus assessed as standard uptake value at 152.9 MBq, iv after 37.5 mins by microPET; conditions: in vivo, 0.625 h
[24] = Drug level in normal rhesus monkey white matter assessed as standard uptake value at 152.9 MBq, iv after 42.5 mins by microPET; conditions: in vivo
[25] = Drug level in normal rhesus monkey cerebellum assessed as standard uptake value at 152.9 MBq, iv after 52.5 mins by microPET; conditions: in vivo, 0.875 h
How it was run: (§2)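 One normal rhesus monkey received each tracer via the vena saphena, with 1 day between injections. Dynamic μPET ran 180 min for 18F tracers (5×60 s, 5×120 s, 9×300 s, 12×600 s) and 90 min for the 11C tracer (5×60 s, 5×120 s, 9×300 s, 3×600 s). Filtered back-projection reconstruction (RAMP filter) was used. Time-activity curves were drawn to give regional SUV.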

[26] = Drug level in normal rhesus monkey pons assessed as standard uptake value at 152.9 MBq, iv after 85 mins by microPET; conditions: in vivo
[27] = Drug level in normal rhesus monkey white matter assessed as standard uptake value at 152.9 MBq, iv after 27.5 mins by microPET; conditions: in vivo
[28] = Drug level in normal rhesus monkey thalamus assessed as standard uptake value at 152.9 MBq, iv after 65 mins by microPET; conditions: in vivo
[29] = Drug level in normal rhesus monkey thalamus assessed as standard uptake value at 152.9 MBq, iv after 85 mins by microPET; conditions: in vivo
[30] = Drug level in normal rhesus monkey pons assessed as standard uptake value at 152.9 MBq, iv after 2.5 mins by microPET; conditions: in vivo
[31] = Drug level in normal rhesus monkey cerebellum assessed as standard uptake value at 152.9 MBq, iv after 14 mins by microPET; conditions: in vivo; how it was run: as §2
[32] = Drug level in normal rhesus monkey frontal cortex assessed as standard uptake value at 152.9 MBq, iv after 65 mins by microPET; conditions: in vivo
How it was run: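 Single normal rhesus monkey; tracer given iv via the vena saphena, 1 day apart from the other tracer injections. Dynamic μPET ran 90 min (5×60 s, 5×120 s, 9×300 s, 3×600 s). Images were reconstructed by filtered back projection with a RAMP filter. Regional time-activity curves were expressed as SUV.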

[33] = Drug level in normal rhesus monkey pons assessed as standard uptake value at 152.9 MBq, iv after 65 mins by microPET; conditions: in vivo
[34] = Drug level in normal rhesus monkey parietal cortex assessed as standard uptake value at 152.9 MBq, iv after 0.5 mins by microPET; conditions: in vivo
[35] = Drug level in normal rhesus monkey pons assessed as standard uptake value at 152.9 MBq, iv after 6 mins by microPET; conditions: in vivo, 0.1 h
[36] = Drug level in normal rhesus monkey parietal cortex assessed as standard uptake value at 152.9 MBq, iv after 10 mins by microPET; conditions: in vivo

SUV [1]: 2.731 | SUV [2]: 3.863 | SUV [3]: 4.538 | SUV [4]: 2.522 | SUV [5]: 5.701 | SUV [6]: 5.574 | SUV [7]: 1.864 | SUV [8]: 5.127 | SUV [9]: 3.674 | SUV [10]: 0.855
Structure (SMILES): CNc1ccc2nc(-c3ccc([18F])cc3)sc2c1

SUV [11]: 2.25 | SUV [12]: 0.8 | SUV [13]: 2.26 | SUV [14]: 1.8 | SUV [15]: 1.88 | SUV [16]: 1.4 | SUV [17]: 2.19 | SUV [18]: 1.61
Structure (SMILES): CN(C)c1ccc2nc(-c3ccc([18F])cc3)sc2c1

SUV [19]: 5.05 | SUV [20]: 3.53 | SUV [21]: 4.16 | SUV [22]: -0.01
Structure (SMILES): Nc1ccc2nc(-c3ccc([18F])cc3)sc2c1

SUV [23]: 1.364 | SUV [24]: 1.04 | SUV [25]: 0.813 | SUV [26]: 0.718 | SUV [27]: 1.209 | SUV [28]: 0.85 | SUV [29]: 0.672 | SUV [30]: 1.05 | SUV [31]: 2.11 | SUV [32]: 0.653 | SUV [33]: 0.852 | SUV [34]: 0.039 | SUV [35]: 2.044 | SUV [36]: 2.18
Structure (SMILES): [11CH3]Nc1ccc(-c2nc3ccc(O)cc3s2)cc1 [PITTSBURGH COMPOUND B]
